According to paper PMC12413468 (Communications Biology, 2025):

Key:
[1] = test system: TSC22D family mRNA in HDMEC; assay: qPCR of TSC22D family members in HDMEC; assay type: cell-based, human; conditions: 1 µM WNK463, 14 hours, two replicates
[2] = test system: phospho-SPAK Ser373/phospho-OSR1 Ser325 in HDMEC; assay: phospho-SPAK/phospho-OSR1 immunoblot in HDMEC; assay type: cell-based, human; conditions: WNK463 1 µM 18 h, unlike OSR1
How it was run: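 Endothelial cells (HDMEC) were kept in MCDB 131 with 10% FBS, 10 mM L-glutamine, 10 ng/ml EGF, 1 ug/mL hydrocortisone and antibiotics, at 37 °C and 5% CO2. Pan-WNK inhibitor was given at 1 µM for 18 h. Cells were harvested in SDS/DTT/β-mercaptoethanol sample buffer, then immunoblotted with an antibody recognising phospho-SPAK Ser373/phospho-OSR1 Ser325. Results are means ± SEM, compared by unpaired two-tailed t-test.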

[3] = test system: A549 cells stably expressing TSC22D1-mNeonGreen; assay: TSC22D1-mNeonGreen localization, A549 cells; assay type: cell-based, human; conditions: A549, WNK463 1 µM, 24 h
How it was run: (§1)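 Stable lines came from a lentiviral vector carrying long-isoform TSC22D1 with a C-terminal mNeonGreen tag, transfected with Lipofectamine 3000. Cells were puromycin-selected and sorted by flow cytometry. Pan-WNK inhibitor was applied at 1 µM for 24 h. Cells on coverslips were fixed (4% PFA, 15 min, RT), permeabilised (0.1% Triton X-100, 4.5 min), blocked with 10% goat serum, stained with antibodies and Alexa secondaries (1:500), mounted with DAPI and imaged by confocal microscopy. In A549, endogenous OSR1 was co-stained.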

[4] = test system: Cavin1 Tyr156 phosphorylation in HDMEC; assay: Cavin1 Tyr156 phosphorylation, immunoblot in HDMEC; assay type: cell-based, human; conditions: WNK1 siRNA 72 h or WNK463 1 µM 18 h
How it was run: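 HDMEC were grown in MCDB 131 with 10% FBS, 10 mM L-glutamine, 10 ng/ml EGF, 1 ug/mL hydrocortisone and penicillin/streptomycin, at 37 °C and 5% CO2. Lysates were made directly in SDS/β-mercaptoethanol sample buffer and immunoblotted for phospho-Cavin1 Tyr156 and total Cavin1. Data are means ± SEM; unpaired two-tailed t-test.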

[5] = test system: HEK293T cells stably expressing TSC22D1-mNeonGreen; assay: TSC22D1-mNeonGreen localization, HEK293T cells; assay type: cell-based, human; conditions: WNK463 1 µM, 24 h, confocal microscopy, n=1
How it was run: as §1

[6] = test system: 3xFLAG-OSR1 / endogenous TSC22D1; assay type: binding, human; conditions: HEK293T cells, 50 µM CCT blocking peptide, n = 3
How it was run: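 HEK293T cells were grown in DMEM with 10% FBS and expressed 3xFLAG-OSR1. Endogenous TSC22D1 was co-immunoprecipitated and detected by immunoblot. Three independent experiments.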

Compound: CC(C)(C)NC(=O)c1cncn1C1CCN(c2ccc(-c3nnc(C(F)(F)F)o3)cn2)CC1 [WNK463]
- mRNA amounts of TSC22D family members [1]: altered mRNA amounts of TSC22D family members
- phosphorylation of SPAK [2]: resistant
- TSC22D1 puncta ([3]; confocal microscopy, n = 3): induced TSC22D1 puncta
- localization of endogenous OSR1 ([3]; immunofluorescence): colocalized in puncta with tagged TSC22D1
- total Cavin1 protein amount [4]: little change
- TSC22D1 puncta [5]: induced TSC22D1 puncta

Compound: NH3^+-SAGRRFIVSPVPE-COO^− [SAGRRFIVSPVPE (WT)]
- association of endogenous TSC22D1 with 3xFLAG-OSR1 [6]: prevented their association
